SIRT5 block = SIRT5 desuccinylase inhibitors, primary screen, biochemical, fluorescence imaging, single point, set 5; NAD-dependent protein deacylase sirtuin-5, mitochondrial (Homo sapiens), Q9NXA8; Purified SirT5, succinyl-peptide AMC, trypsin-coupled fluorescence; inhibition, % at 15 µM; 330,000 tested, 1.1% active; in the data active means inhibition above about 15%; inconclusive means no clear call, values can overlap the other calls
E-sel inducer = E-selectin induction in HUVECs, primary screen, imaging, HUVEC, immunofluorescence imaging, single point. P16581. normalized: neutral wells 0, TNF-alpha wells 100. activation, % at 7.58 µM. 260,000 tested, 0.37% active;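 active means mean E-selectin-positive cell signal at least 10% of the positive control, reached in at least 60% of replicates, without over 20% cell loss; inconclusive means no rule given, readout overlaps actives, possibly toxicity-flagged; inactive means the rest, including those meeting only one limit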
Target sequence (P16581 whole entry, looked up): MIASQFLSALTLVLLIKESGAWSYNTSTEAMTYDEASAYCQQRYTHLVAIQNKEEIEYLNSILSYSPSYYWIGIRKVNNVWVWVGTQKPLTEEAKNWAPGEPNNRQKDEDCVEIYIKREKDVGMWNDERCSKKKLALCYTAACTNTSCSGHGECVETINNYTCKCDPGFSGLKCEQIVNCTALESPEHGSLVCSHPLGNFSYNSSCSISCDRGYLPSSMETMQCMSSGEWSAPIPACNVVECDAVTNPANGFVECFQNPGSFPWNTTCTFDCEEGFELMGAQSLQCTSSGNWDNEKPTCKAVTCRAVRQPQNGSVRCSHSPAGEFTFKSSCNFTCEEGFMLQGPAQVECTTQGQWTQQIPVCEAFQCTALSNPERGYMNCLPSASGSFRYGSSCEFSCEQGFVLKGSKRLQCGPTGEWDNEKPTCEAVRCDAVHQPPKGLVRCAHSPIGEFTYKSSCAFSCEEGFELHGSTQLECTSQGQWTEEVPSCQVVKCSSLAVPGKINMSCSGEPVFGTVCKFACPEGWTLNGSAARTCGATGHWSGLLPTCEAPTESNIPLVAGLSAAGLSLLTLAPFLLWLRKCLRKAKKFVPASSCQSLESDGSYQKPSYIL
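System: HUVEC, human umbilical vein endothelial cells; quantity: 3,000 cells/well; buffer or medium: EGM-2 medium, gelatin-coated wells; dosing: single-point compound dose; detection: immunofluorescence imaging; evaluation: % PE-positive cells; benchmarks: TNF-alpha, DMSO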
DENV2 CPE = inhibitors of DENV2 cytopathic effect, primary screen, cell-based, plate reader, single concentration; CPE inhibition, % at 9.99 µM; DENV2-infected cells, cytopathic effect rescue; 350,000 tested, 1.7% active; in the data active means CPE inhibition above about 20%, passing the limit was not always enough; inconclusive means no clear call, values can overlap the other calls; tested in BHK-21 cells
A number is an active result; - = inactive; ? = inconclusive; . = not tested or not shown; ! = not confirmed by another sample. Compounds with a hit are over-represented: about 2.9% of the library has one in this group of screens.

SMILES	SIRT5 block	E-sel inducer	DENV2 CPE
CC(C)(C)N1CC23CCC(C[C@@H]2C1=O)O3 (some centres undefined)	.	-	39
C[C@H]1CN([C@@H](C)CO)C(=O)Cc2cc(NC(=O)Nc3ccc(F)cc3)ccc2O[C@H]1CN(C)C(=O)Nc1cccc2ccccc12	-	-	-
COc1cccc(CNC(=O)CN2C(=O)COc3ccc(S(=O)(=O)N4CCCC4)cc32)c1	-	.	-
COc1ccc(Nc2nc(N)c([N+](=O)[O-])c(N3CCCC3)n2)cc1	-	-	-
O=S(=O)(c1ccc(F)cc1)N1CCCCN2[C@H](C1)[C@H](c1ccc(C#CC3CC3)cc1)[C@@H]2CO	-	-	-
Cc1ccc(C(=O)N(Cc2nnc(-c3ccc(Cl)cc3)o2)C2CC2)o1	-	59.2	-
O=C([C@@H]1[C@@H](CO)[C@@H]2Cn3c(ccc(-c4ccccc4)c3=O)[C@H]1N2)N1CCCCC1	-	-	?
C[C@@H]1CN([C@H](C)CO)C(=O)c2cccc(NC(=O)C3CCCCC3)c2O[C@@H]1CN(C)CC1CC1	21	-	-
CC1CCCCC1NC(=O)c1cc2c(=O)n3ccccc3nc2n1C (centres undefined)	-	.	-
CCN1CCN(C(=O)c2cc(S(=O)(=O)N3CC(C)CC(C)C3)ccc2Cl)CC1 (centres undefined)	-	-	-
CNc1nc(Cl)nc2ncn(C)c12	15.8	-	-
CCOC(=O)Cn1c(=O)oc2cc(S(=O)(=O)N3CCCc4ccccc43)ccc21	-	?	-
C[C@@H]1CN([C@H](C)CO)C(=O)c2cc(NS(=O)(=O)c3cccs3)ccc2O[C@@H](C)CCCCO[C@@H]1CN(C)C(=O)CCC(F)(F)F	.	-	31
COc1ccc(S(=O)(=O)N2CCCCCC2)cc1C(=O)N(C)Cc1ccc(C(C)(C)C)cc1	-	-	59
O=C(CSc1nc2[nH]c(=O)cc(O)c2s1)Nc1ccc(Br)cc1	-	.	-
COc1ccc(C(=O)C2CCN(C(=S)Nc3ccc(F)cc3)CC2)cc1	-	-	-
CCCCCCn1cc(CN2CC(N3CCCC3)CS2(=O)=O)nn1 (centres undefined)	-	-	-
Cc1ccc(C)c(S(=O)(=O)N/N=C/c2cccnc2)c1	-	.	-
O=Cc1ccc(-c2ccccc2C(=O)O)o1	-	.	-
COc1cccc(CN2[C@H](CO)[C@H]3c4ccccc4N(C(=O)c4cccnc4)C[C@H]32)c1	-	-	-
Cc1ccc(OCC(=O)NC2CCSc3ccccc32)cc1 (centres undefined)	-	.	25.8
COc1ccc(CNS(=O)(=O)c2ccc3c(c2)CCN3C(=O)C2CCC2)cc1	-	-	-
C[C@@H]1CN([C@H](C)CO)C(=O)Cc2cc(NC(=O)Cc3cn(C)c4ccccc34)ccc2O[C@H]1CN(C)Cc1ccccc1	-	-	-
O=C(Cn1c2c(c(=O)n3ncnc13)CCC2)N/N=C/c1ccc(Cl)cc1	-	.	-
COc1ccc(NC(=O)NCc2ccco2)c(OC)c1	-	.	-
SMILES	SIRT5 block	E-sel inducer	DENV2 CPE
O=C(C[C@H]1CC[C@H]2[C@@H](COC[C@H](O)CN2Cc2ccccc2)O1)NCc1ccccc1Cl	-	-	-
CCOc1ccc(CCN2C(=O)C(=O)N([C@@H](Cc3ccccc3)CN3CCC[C@H]3CN3C(=O)C(=O)NC[C@@H]3Cc3ccc(O)cc3)C[C@@H]2Cc2ccc(O)cc2)cc1	-	.	-
COc1ccc(N2CCN(C(=O)c3cc(=O)c4cc(Cl)ccc4o3)CC2)cc1	-	-	?
C[C@@H]1CN([C@H](C)CO)C(=O)c2cc(NS(=O)(=O)c3ccc(Cl)cc3)ccc2O[C@H]1CN(C)Cc1ccc(Oc2ccccc2)cc1	-	-	-
COc1cccc(OC)c1C(=O)NC(=S)Nc1ccc2c(c1)OCCO2	-	.	-
C[C@@H]1CCCCO[C@@H](CN(C)Cc2ccc(Cl)c(Cl)c2)[C@@H](C)CN([C@H](C)CO)C(=O)c2cc(NC(=O)c3ccncc3)ccc2O1	15.1	-	-
C[C@@H]1CN([C@@H](C)CO)C(=O)Cc2cc(NC(=O)Nc3cccc4ccccc34)ccc2O[C@@H]1CN(C)C(=O)Nc1cccc2ccccc12	-	-	-
Cc1noc(C)c1NC(=O)N(C)C[C@@H]1OCCCC[C@H](C)Oc2ccc(NC(=O)Nc3ccccc3)cc2C(=O)N([C@@H](C)CO)C[C@@H]1C	.	-	-
Cc1ccc(S(=O)(=O)CCC(=O)NCc2ccccc2)cc1	-	.	22
c1ccc(Cn2c[n+](Cc3ccccc3)cn2)cc1	.	43	-
CC(C)N(C(=O)[C@H]1C[C@H](CC(=O)NC(C)(C)C)C(=O)N2CCc3c([nH]c4cc(-c5ccco5)ccc34)[C@]12C)C(C)C	27.0	-	-
COc1ccc(S(=O)(=O)N(C)C[C@H]2Oc3ccc(NC(=O)NC4CCCCC4)cc3C(=O)N([C@H](C)CO)C[C@@H]2C)cc1	20!	-	?
O=C(C[C@H]1CC[C@@H]2[C@H](COC[C@H](O)CN2Cc2ccc(F)cc2)O1)NCc1ccncn1	-	-	27
O=C(O)c1ccc(CNCc2cccc(Cl)c2)cc1	20.7	.	-
CCn1c(NCc2cc(OC)c(OC)c(OC)c2)nc2ccccc21	.	.	-
O=C(CSc1nnc2sc3ccccc3n12)N1CCN(c2ccccc2)CC1	-	.	-
COc1ccc(NC(=O)Nc2ccc3c(c2)C(=O)N([C@@H](C)CO)C[C@H](C)[C@H](CN(C)Cc2ccccc2)OCCCC[C@H](C)O3)cc1	-	-	-
COc1cc(OC)cc(C(=O)Nc2ccc(N(C)C)c3ccccc23)c1	-	-	-
CCNC(=O)Nc1ccc2c(c1)C(=O)N(C)[C@@H]1CC[C@H](CC(=O)NCc3ccc(F)cc3)O[C@H]1CO2	-	-	55
C[C@H](CO)N1C[C@H](C)[C@@H](CN(C)Cc2ccc(C(=O)Nc3ccccc3N)cc2)Oc2ccc(NC(=O)Cc3cn(C)c4ccccc34)cc2CC1=O	-	.	-
CN(CC(=O)Nc1ccc(Cl)c(C(F)(F)F)c1)C(=O)c1cc(=O)c2ccccc2o1	21.9	-	-
Cc1ccc(/C=C/C(=O)N2CCN(c3ccc(F)cc3)CC2)o1	-	.	-
CCCNC(=O)C[C@H]1CC[C@H]2[C@H](COc3ccc(NC(=O)NCCC)cc3C(=O)N2C)O1	-	-	-
Cc1ncc(CO)c(/C=N/Nc2cccc(Cl)n2)c1O	-	-	-
O=C(C[C@@H]1CC[C@@H]2[C@H](COC[C@@H](O)CN2S(=O)(=O)c2cccc(Cl)c2)O1)Nc1ccc(-c2ccccc2)cc1	-	-	-
c1nc(N2CCOCC2)c2c3c(sc2n1)CCCC3	36	.	.
COc1ccc(S(=O)(=O)Nc2ccc3c(c2)CC(=O)N([C@H](C)CO)C[C@H](C)[C@@H](CN(C)C(=O)Nc2ccc4c(c2)OCO4)O3)cc1	-	-	26.1

Source: PubChem BioAssay
